Source: ChEMBL document CHEMBL1165980, “Synthesis and structure-activity relationship study of novel cytotoxic carbamate and N-acylheterocyclic bearing derivatives of betulin and betulinic acid” (Bioorg Med Chem, 2010)
Activity calls are given as the source filed them. The calls are words filed in the database; no cut-off is given here.

Experiments:
[1] = system: HepG2; experiment: Cytotoxicity against human HepG2 cells after 72 hrs by MTT assay; assay type: functional, cell-based; settings: HepG2, 72 h
Method in brief: (§1)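 Exponentially growing cells seeded at 1–8 × 10³ cells/well and left 24 h. Medium then replaced with medium holding compound in DMSO (final DMSO <0.1%), ten serial threefold dilutions, or DMSO alone. Triplicate wells, 72 h exposure. MTT added, 1 h at 37 °C, formazan dissolved in DMSO, A550 read. IC50 by non-linear regression; mean ± SD of at least three experiments.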

[2] = system: Jurkat; experiment: Cytotoxicity against human Jurkat cells after 72 hrs by XTT assay; assay type: functional, cell-based
Method in brief: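 Exponentially growing Jurkat cells (RPMI 1640, 10% heat-inactivated FBS, 1% P/S, 2 mM glutamine) seeded at 5.5 × 10³ cells/well. Exposed to ten serial threefold dilutions of compound or DMSO vehicle in medium, triplicate wells, 72 h. XTT labeling mixture then added for 4 h at 37 °C, A450 read. IC50 by non-linear regression; mean ± SD of at least three experiments.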

[3] = system: HeLa; experiment: Cytotoxicity against human HeLa cells after 72 hrs by MTT assay; assay type: functional, cell-based; method in brief: as §1
[4] = system: HT-29; experiment: Cytotoxicity against human HT-29 cells after 72 hrs by MTT assay; assay type: functional, cell-based; settings: HT-29, 72 h; method in brief: as §1
[5] = system: BJ; experiment: Cytotoxicity against human BJ cells after 72 hrs by MTT assay; assay type: cell-based; method in brief: as §1
[6] = target: T1, DNA topoisomerase 1 (Homo sapiens) (UniProt P11387); experiment: Inhibition of DNA topoisomerase 1-mediated relaxation of supercoiled plasmid DNA at 100 uM after 3 hrs by gel electrophoresis
T1 sequence (whole entry): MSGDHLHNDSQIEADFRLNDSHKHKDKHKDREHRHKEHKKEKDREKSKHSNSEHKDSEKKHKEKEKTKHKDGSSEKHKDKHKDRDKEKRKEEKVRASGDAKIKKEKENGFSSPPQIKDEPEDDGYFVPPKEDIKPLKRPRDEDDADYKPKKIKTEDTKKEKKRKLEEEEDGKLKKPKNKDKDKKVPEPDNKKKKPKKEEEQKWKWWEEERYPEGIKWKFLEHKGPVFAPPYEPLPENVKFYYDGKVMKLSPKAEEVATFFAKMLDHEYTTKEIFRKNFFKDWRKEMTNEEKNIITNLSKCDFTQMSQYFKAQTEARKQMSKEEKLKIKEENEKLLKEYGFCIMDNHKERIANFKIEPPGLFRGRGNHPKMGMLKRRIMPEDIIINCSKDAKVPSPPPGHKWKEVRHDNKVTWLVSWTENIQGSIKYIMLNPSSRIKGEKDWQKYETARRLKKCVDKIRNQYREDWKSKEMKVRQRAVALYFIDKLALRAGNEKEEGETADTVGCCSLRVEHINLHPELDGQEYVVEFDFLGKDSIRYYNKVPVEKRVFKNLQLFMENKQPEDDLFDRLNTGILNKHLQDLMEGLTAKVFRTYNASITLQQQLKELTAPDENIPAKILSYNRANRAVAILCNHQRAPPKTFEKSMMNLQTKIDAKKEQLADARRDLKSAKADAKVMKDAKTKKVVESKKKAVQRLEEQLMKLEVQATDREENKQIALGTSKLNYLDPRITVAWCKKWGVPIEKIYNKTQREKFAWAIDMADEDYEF
Method in brief: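 Topoisomerase I kit assay. Compound at 100 µM final with 0.5% DMSO. Started with 5 U topo I, run 30 min at 37 °C, stopped with 1% SDS. Products resolved on 1% agarose in TAE at 80 V for 3 h, ethidium-stained. Inhibition scored 0 to 3+.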

[7] = system: PC-3; experiment: Cytotoxicity against human PC3 cells after 72 hrs by MTT assay; assay type: functional, cell-based; settings: PC-3, 72 h; method in brief: as §1
[8] = system: BJ; experiment: Selectivity ratio of IC50 for human BJ cells to IC50 for human PC3 cells
[9] = system: PC-3; experiment: Ratio of betulinic acid IC50 to compound IC50 for human PC3 cells; assay type: functional
[10] = in the assay text read “after 30 mins” for “after 3 hrs”

| SMILES | inhibition [6] | inhibition [6, 10] | IC50 [1] | IC50 [2] | IC50 [3] | IC50 [4] | IC50 [5] | IC50 [7] | Ratio IC50 [8] | Ratio IC50 [9] |
| --- | --- | --- | --- | --- | --- | --- | --- | --- | --- | --- |
| C=C(C)[C@@H]1CC[C@]2(C(=O)n3ccnc3C)CC[C@]3(C)[C@H](CC[C@@H]4[C@@]5(C)C=CC(=O)C(C)(C)[C@@H]5CC[C@]43C)[C@@H]12 | – | inactive | 6.8 µM | 12.5 µM | 10.6 µM | 9 µM | – | – | – | – |
| C=C(C)[C@@H]1CC[C@]2(C(=O)n3ccnc3C)CC[C@]3(C)[C@H](CC[C@@H]4[C@@]5(C)CCC(=O)C(C)(C)[C@@H]5CC[C@]43C)[C@@H]12 | inactive | – | 5.5 µM | 5.3 µM | 4.2 µM | 4.7 µM | 48.4 µM | – | – | – |
| C=C(COC)[C@@H]1CC[C@]2(COC(=O)n3ccnc3C)CC[C@]3(C)[C@H](CC[C@@H]4[C@@]5(C)CC[C@H](OC(=O)n6ccnc6C)C(C)(C)[C@@H]5CC[C@]43C)[C@@H]12 | – | inactive | 28.2 µM | > 30 µM | 13.4 µM | > 30 µM | – | – | – | – |
| C=C(C)[C@@H]1CC[C@]2(C(=O)O)CC[C@]3(C)[C@H](CC[C@@H]4[C@@]5(C)CC[C@H](O)C(C)(C)[C@@H]5CC[C@]43C)[C@@H]12 [BETULINIC ACID] | – | – | 36.4 µM | 26.9 µM | 26 µM | 12.8 µM | – | 21.5 µM | – | – |
| C=C(C)[C@@H]1CC[C@]2(COC(=O)n3cncn3)CC[C@]3(C)[C@H](CC[C@@H]4[C@@]5(C)CC[C@H](OC(C)=O)C(C)(C)[C@@H]5CC[C@]43C)[C@@H]12 | – | – | – | – | – | > 30 µM | – | > 30 µM | – | – |
| C=C(C)[C@@H]1CC[C@]2(COC(=O)n3ccnc3C)CC[C@]3(C)[C@H](CC[C@@H]4[C@@]5(C)CC[C@H](OC(C)=O)C(C)(C)[C@@H]5CC[C@]43C)[C@@H]12 | – | – | > 30 µM | > 30 µM | > 30 µM | > 30 µM | – | – | – | – |
| C=C(C)[C@@H]1CC[C@]2(C(=O)n3cncn3)CC[C@]3(C)[C@H](CC[C@@H]4[C@@]5(C)C=C(O)C(=O)C(C)(C)[C@@H]5CC[C@]43C)[C@@H]12 | – | Active | 7.4 µM | 10.5 µM | 5.4 µM | 3.3 µM | 27.9 µM | 1.8 µM | 15 | 12 |
| C=C(C)[C@@H]1CC[C@]2(COC(C)=O)CC[C@]3(C)[C@H](CC[C@@H]4[C@@]5(C)CC[C@H](OC(=O)n6ccnc6C)C(C)(C)[C@@H]5CC[C@]43C)[C@@H]12 | – | – | > 30 µM | > 30 µM | > 30 µM | > 30 µM | – | – | – | – |
| C=C(C)[C@@H]1CC[C@]2(C(=O)O)CC[C@]3(C)[C@H](CC[C@@H]4[C@@]5(C)C=C(OC(=O)n6ccnc6C)C(=O)C(C)(C)[C@@H]5CC[C@]43C)[C@@H]12 | – | Active | 4.7 µM | 9.4 µM | 6.4 µM | 5.9 µM | 37.2 µM | – | – | – |
| C=C(C)[C@@H]1CC[C@]2(COC(C)=O)CC[C@]3(C)[C@H](CC[C@@H]4[C@@]5(C)CC[C@H](OC(=O)n6cncn6)C(C)(C)[C@@H]5CC[C@]43C)[C@@H]12 | – | – | – | – | – | > 30 µM | – | > 30 µM | – | – |

Now from value to compound, other results behind:

| inhibition [6] | inhibition [6, 10] | SMILES | IC50 [1] | IC50 [2] | IC50 [3] | IC50 [4] | IC50 [5] | IC50 [7] | Ratio IC50 [8] | Ratio IC50 [9] |
| --- | --- | --- | --- | --- | --- | --- | --- | --- | --- | --- |
| Active | – | C=C(C)[C@@H]1CC[C@]2(C(=O)O)CC[C@]3(C)[C@H](CC[C@@H]4[C@@]5(C)CC[C@H](OC(=O)n6ccnc6C)C(C)(C)[C@@H]5CC[C@]43C)[C@@H]12 | 7.3 µM | 6.1 µM | 7.5 µM | 5.7 µM | 41.3 µM | – | – | – |
| – | inactive | C=C(C)[C@@H]1CC[C@]2(COC(=O)n3ccnc3C)CC[C@]3(C)[C@H](CC[C@@H]4[C@@]5(C)CC[C@H](OC(=O)n6ccnc6C)C(C)(C)[C@@H]5CC[C@]43C)[C@@H]12 | > 30 µM | > 30 µM | > 30 µM | > 30 µM | – | – | – | – |
| – | Active | C=C(C)[C@@H]1CC[C@]2(CO)CC[C@]3(C)[C@H](CC[C@@H]4[C@@]5(C)CC[C@H](OC(=O)n6cncn6)C(C)(C)[C@@H]5CC[C@]43C)[C@@H]12 | 7.3 µM | 12.2 µM | 6.9 µM | 4.9 µM | 39.4 µM | 2.1 µM | 15 | – |
| – | Active | Cc1nccn1C(=O)OC[C@]12CC[C@@H]([C@@H](C)C=O)C1[C@H]1CC[C@@H]3[C@@]4(C)CC[C@H](O)C(C)(C)[C@@H]4CC[C@@]3(C)[C@]1(C)CC2 (stereo partly drawn) | 14.3 µM | 21.3 µM | 16.6 µM | 15.8 µM | – | – | – | – |
| – | inactive | C=C(C)[C@@H]1CC[C@]2(COC(=O)n3ccnc3C)CC[C@]3(C)[C@H](CC[C@@H]4[C@@]5(C)CC[C@H](O)C(C)(C)[C@@H]5CC[C@]43C)[C@@H]12 | 36.4 µM | 15.8 µM | 11 µM | 16.2 µM | – | – | – | – |
| inactive | – | C=C(COC)[C@@H]1CC[C@]2(COC(=O)n3cncn3)CC[C@]3(C)[C@H](CC[C@@H]4[C@@]5(C)CC[C@H](OC(=O)n6cncn6)C(C)(C)[C@@H]5CC[C@]43C)[C@@H]12 | – | – | – | 12.3 µM | – | 6.4 µM | – | – |
| – | inactive | C=C(COC)[C@@H]1CC[C@]2(COC(=O)n3ccnc3C)CC[C@]3(C)[C@H](CC[C@@H]4[C@@]5(C)CC[C@H](O)C(C)(C)[C@@H]5CC[C@]43C)[C@@H]12 | 14.4 µM | 24.8 µM | 8.9 µM | 10.4 µM | – | – | – | – |
| inactive | – | C=C(C)[C@@H]1CC[C@]2(COC(=O)n3cncn3)CC[C@]3(C)[C@H](CC[C@@H]4[C@@]5(C)CC[C@H](O)C(C)(C)[C@@H]5CC[C@]43C)[C@@H]12 | – | – | – | 7.6 µM | – | 4.7 µM | – | – |
| Active | – | C=C(C)[C@@H]1CC[C@]2(C(=O)n3cncn3)CC[C@]3(C)[C@H](CC[C@@H]4[C@@]5(C)CC[C@H](OC(=O)n6cncn6)C(C)(C)[C@@H]5CC[C@]43C)[C@@H]12 | 6.8 µM | 11.6 µM | 4.1 µM | 1.9 µM | 19.4 µM | 1.1 µM | 15 | 19 |
| inactive | – | C=C(C)[C@@H]1CC[C@]2(COC(=O)n3cncn3)CC[C@]3(C)[C@H](CC[C@@H]4[C@@]5(C)CC[C@H](OC(=O)n6cncn6)C(C)(C)[C@@H]5CC[C@]43C)[C@@H]12 | – | – | – | 17.5 µM | – | 7.9 µM | – | – |
| Active | – | C=C(COC)[C@@H]1CC[C@]2(COC(=O)n3cncn3)CC[C@]3(C)[C@H](CC[C@@H]4[C@@]5(C)CC[C@H](O)C(C)(C)[C@@H]5CC[C@]43C)[C@@H]12 | 9.1 µM | 9.5 µM | 24.3 µM | 5.8 µM | 46.6 µM | 2.6 µM | 15 | – |
